The text below walks through data of ChEMBL document CHEMBL3244008, “Design of species- or isozyme-specific enzyme inhibitors. 2. Differences between a bacterial and a mammalian thymidine kinase in the effect of thymidine substituents on affinity for the thymidine site” (J Med Chem, 1979).

Activity calls are given as the source filed them. The rule behind the calls is not given here.

Experiment [1] deals with Escherichia coli B. Put plainly: Activation of Escherichia coli B thymidine kinase using [2-14C]-thymidine as substrate assessed as formation of [14C]-TMP at 0.1 mM after 10 mins by liquid scintillation spectrometric analysis relative to control. In a few lines: (§1)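 E. coli thymidine kinase (fraction V, purified from frozen cells; 7.2 × 10⁻⁶ units per assay) in Tris-HCl 71 mM, MgCl2 2.85 mM, MnCl2 0.71 mM, ATP 5.7 mM, BSA and [2-14C]thymidine 82 μM with test compound. The mixture was held at 37 °C for 10 min, then boiled. [14C]TMP was resolved by paper electrophoresis (pH 7.6) and scintillation-counted, with the unincubated blank subtracted.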

The subject of experiment [2] is Escherichia coli B. Nature of the experiment: Activation of Escherichia coli B thymidine kinase using [2-14C]-thymidine as substrate assessed as formation of [14C]-TMP at 0.5 mM after 10 mins by liquid scintillation spectrometric analysis relative to control. In a few lines: as §1
Experiment [3] relates to Escherichia coli B. Put plainly: Activation of Escherichia coli B thymidine kinase using [2-14C]-thymidine as substrate assessed as formation of [14C]-TMP at 2 mM after 10 mins by liquid scintillation spectrometric analysis relative to control. In outline:
as §1

Experiment [4] relates to Escherichia coli B. Nature of the experiment: Inhibition of Escherichia coli B thymidine kinase using [2-14C]-thymidine as substrate assessed as formation of [14C]-TMP at 0.5 mM after 10 mins by liquid scintillation spectrometric analysis relative to control. In outline: as §1
The test system of experiment [5] is Escherichia coli B. Nature of the experiment: Inhibition of Escherichia coli B thymidine kinase using [2-14C]-thymidine as substrate assessed as formation of [14C]-TMP at 2 mM after 10 mins by liquid scintillation spectrometric analysis relative to control. In outline:
as §1

For experiment [6], the system named is Escherichia coli B. Nature of the experiment: Activation of Escherichia coli B thymidine kinase using [2-14C]-thymidine as substrate assessed as formation of [14C]-TMP at 8 mM after 10 mins by liquid scintillation spectrometric analysis relative to control. In a few lines: as §1
The test system of experiment [7] is Escherichia coli B. Put plainly: Inhibition of Escherichia coli B thymidine kinase using [2-14C]-thymidine as substrate assessed as formation of [14C]-TMP at 1 mM after 10 mins by liquid scintillation spectrometric analysis relative to control. In outline:
as §1

Experiment [8] in a line: Non-competitive inhibition of Escherichia coli B thymidine kinase using [2-14C]-thymidine as substrate assessed as formation of [14C]-TMP after 10 mins by Lineweaver-Burk double reciprocal plot analysis. Conditions: read-out: I50. In outline:
(§2)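 Fraction V E. coli thymidine kinase was assayed with MgATP 5.7 mM and Mg/Mn salts in Tris-HCl at 37 °C for 10 min, reading [14C]TMP after electrophoresis. Four or more thymidine levels (20–160 μM) were used at each of two inhibitor levels plus an inhibitor-free control, all in duplicate. Ki (competitive) or I50 (noncompetitive) came from replots of Lineweaver-Burk slopes against inhibitor concentration, reproducible to ±7%.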

The test system of experiment [9] is Escherichia coli B. Put plainly: Activation of Escherichia coli B thymidine kinase using [2-14C]-thymidine as substrate assessed as formation of [14C]-TMP at 1 mM after 10 mins by liquid scintillation spectrometric analysis relative to control. In a few lines:
as §1

Experiment [10] is described as follows: Competitive inhibition of Escherichia coli B thymidine kinase using [2-14C]-thymidine as substrate assessed as formation of [14C]-TMP after 10 mins by Lineweaver-Burk double reciprocal plot analysis. Conditions: read-out: Ki(app). In a few lines:
as §2

Experiment [11] concerns Escherichia coli B. Nature of the experiment: Activity of Escherichia coli B thymidine kinase assessed as [14C]-TMP formation at 500 uM after 1 hr by liquid scintillation spectrometric analysis. As to conditions: tested as the 14C-labelled form.
Experiment [12] relates to Escherichia coli B. Put plainly: Activity of Escherichia coli B thymidine kinase assessed as [14C]-TMP formation at 450 uM after 1 hr by liquid scintillation spectrometric analysis. As to conditions: tested as the 14C-labelled form.
Experiment [13] deals with Escherichia coli B. Put plainly: Inhibition of Escherichia coli B thymidine kinase using [2-14C]-thymidine as substrate assessed as formation of [14C]-TMP at 16 mM after 10 mins by liquid scintillation spectrometric analysis relative to control. In outline: as §1
Experiment [14] has as its system Escherichia coli B. Put plainly: Non-competitive inhibition of Escherichia coli B thymidine kinase using [2-14C]-thymidine as substrate assessed as formation of [14C]-TMP at 16 mM after 10 mins by Lineweaver-Burk double reciprocal plot analysis.
Experiment [15] deals with Escherichia coli B. Put plainly: Activity of Escherichia coli B thymidine kinase assessed as [14C]-TMP formation at 775 uM after 1 hr by liquid scintillation spectrometric analysis relative to thymidine. Conditions: tested as the 14C-labelled form.
Experiment [16] deals with Escherichia coli B. Put plainly: Inhibition of Escherichia coli B thymidine kinase using [2-14C]-thymidine as substrate assessed as formation of [14C]-TMP at 4 mM after 10 mins by liquid scintillation spectrometric analysis relative to control. In a few lines: as §1
Experiment [17] deals with Escherichia coli B. Nature of the experiment: Inhibition of Escherichia coli B thymidine kinase using [2-14C]-thymidine as substrate assessed as formation of [14C]-TMP at 8 mM after 10 mins by liquid scintillation spectrometric analysis relative to control. In a few lines:
as §1

As to `CCSC[C@H]1O[C@@H](n2cc(C)c(=O)[nH]c2=O)C[C@@H]1O`, the Activity came out at 70% in experiment [1], 63% in [2] and 46% in [3].
Regarding `CC(=O)Nc1cn([C@H]2C[C@H](O)[C@@H](CO)O2)c(=O)[nH]c1=O`, the inhibition in experiment [4] and in experiment [5] was 15% throughout.
Turning to `Cc1cn([C@H]2C[C@H](O)[C@@H](CSCCC(=O)O)O2)c(=O)[nH]c1=O`, the Activity was 120% in experiment [1], 126% in experiment [2], 125% in experiment [3] and 106% in [6].
Turning to `CCCCNC[C@H]1O[C@@H](n2cc(C)c(=O)[nH]c2=O)C[C@@H]1O`, the inhibition was 9% in experiment [4] and 12% in experiment [5].
As for `CCn1c(=O)ccn([C@H]2C[C@H](O)[C@@H](CO)O2)c1=O`, the inhibition in experiment [4] amounted to 12%; in [7], 22%.
The matching figures for `CC(=O)NC[C@H]1O[C@@H](n2cc(C)c(=O)[nH]c2=O)C[C@@H]1O`: 0% and 0%.
In the case of `CCn1c(=O)c(C)cn([C@H]2C[C@H](O)[C@@H](CO)O2)c1=O`, the inhibition in [4] came out at 30%; in [7], 44%. Further, in experiment [8], the IC50 stood at 1250 µM.
Take `Cc1cn([C@H]2C[C@H](O)[C@@H](CSCCO)O2)c(=O)[nH]c1=O`: the Activity in experiment [2] turned out to be 15%; in experiment [9], 28%; in experiment [3], 25%.
For `CC(=O)N(C)CCN(C)C[C@H]1O[C@@H](n2cc(C)c(=O)[nH]c2=O)C[C@@H]1O`, the inhibition in experiment [5] and in experiment [7] was 0% each time.
Regarding `CC(=O)NCCC(=O)Nc1cn([C@H]2C[C@H](O)[C@@H](CO)O2)c(=O)[nH]c1=O`, the inhibition in experiment [4] and in [5] was 0% throughout.
`NCc1cn([C@H]2C[C@H](O)[C@@H](CO)O2)c(=O)[nH]c1=O`: the inhibition in experiment [4] amounted to 14%; in [7], 25%.
For the compound `CCCCCn1c(=O)c(C)cn([C@H]2C[C@H](O)[C@@H](CO)O2)c1=O`, the inhibition was 45% in experiment [4] and 59% in [7]. In experiment [8], the IC50 came to 650 µM.
For the compound `CC(=O)N(C)CCCCCCN(C)C[C@H]1O[C@@H](n2cc(C)c(=O)[nH]c2=O)C[C@@H]1O`, the inhibition in experiment [5] and in experiment [7] was 14% throughout.
Consider `CCCC(=O)NC[C@H]1O[C@@H](n2cc(C)c(=O)[nH]c2=O)C[C@@H]1O`, for which the inhibition in experiment [4] and in experiment [7] was 0% in each case.
As to `Nc1ccn([C@H]2C[C@H](O)[C@@H](CO)O2)c(=O)n1`, the inhibition in [4] and in experiment [5] was 0% throughout.
On to `O=c1ccn([C@H]2C[C@H](O)[C@@H](CO)O2)c(=O)[nH]1` [DEOXYURIDINE], for which, in [10], the Ki was determined as 290 µM.
On to `CCCn1c(=O)c(C)cn([C@H]2C[C@H](O)[C@@H](CO)O2)c1=O`, for which the inhibition in experiment [4] worked out at 28%; in experiment [7], 39%.
As for `CC(=O)NCC(O)[C@H]1O[C@@H](n2cc(C)c(=O)[nH]c2=O)C[C@@H]1O` (stereo partly specified), the result in [11] and in experiment [12] was inactive.
Consider `Cc1cn([C@H]2C[C@H](O)[C@@H](CSCCCC(=O)O)O2)c(=O)[nH]c1=O`, for which the Activity was 61% in [1], 60% in experiment [2], 62% in experiment [3] and 35% in experiment [6].
As for `CC(=O)NCC(O)[C@H]1O[C@@H](n2cc(C)c(=O)[nH]c2=O)C[C@@H]1O` (mixture of isomers), the Ki in [10] was determined as 2000 µM.
As for `CCOC1N([C@H]2C[C@H](O)[C@@H](CO)O2)C(=O)NC(=O)C1(C)Br` (single isomer, unassigned), the values for the inhibition in [5] and in [13] were 11% and 17%, respectively. Moreover, in experiment [14], the inhibition entry is “inactive”.
Regarding `Cc1cn([C@H]2C[C@H](O)[C@@H](C[S+]([O-])CCC(=O)O)O2)c(=O)[nH]c1=O` (stereo partly specified), the Activity is -2% in experiment [1], -1% in experiment [2], 42% in [3] and 65% in [6].
With `N#Cc1cn([C@H]2C[C@H](O)[C@@H](CO)O2)c(=O)[nH]c1=O`, the inhibition is 23% in [4] and 40% in experiment [5].
On to `CC(=O)NCc1cn([C@H]2C[C@H](O)[C@@H](CO)O2)c(=O)[nH]c1=O`, for which, in [15], the Activity is below 0.021%.
For the compound `O=c1ccn([C@@H]2O[C@H](CO)[C@@H](O)[C@H]2O)c(=O)[nH]1` [URIDINE], the IC50 in experiment [8] is 47500 µM.
Same read-out and setting: next, `Nc1cn([C@H]2C[C@H](O)[C@@H](CO)O2)c(=O)[nH]c1=O`: 28000 µM.
`CCOC1N([C@H]2C[C@H](O)[C@@H](CO)O2)C(=O)NC(=O)C1(C)Br` (single isomer, unassigned; less polar): the inhibition in experiment [13] stood at 0%. Besides, the inhibition result in experiment [14] was “inactive”.
Take `CCNc1cn([C@H]2C[C@H](O)[C@@H](CO)O2)c(=O)[nH]c1=O`: the inhibition in [4] and in experiment [5] was 0% throughout.
Consider `CCNC[C@H]1O[C@@H](n2cc(C)c(=O)[nH]c2=O)C[C@@H]1O`, for which the inhibition came to 28% in experiment [16] and 36% in experiment [17].
Take `CCCCCCNC[C@H]1O[C@@H](n2cc(C)c(=O)[nH]c2=O)C[C@@H]1O`: the Ki in experiment [10] is 2600 µM.
Turning to `CC(=O)N[C@H]1C[C@H](n2cc(C)c(=O)[nH]c2=O)O[C@@H]1CO`, the IC50 in experiment [8] came out at 6100 µM.
`CC[S+]([O-])C[C@H]1O[C@@H](n2cc(C)c(=O)[nH]c2=O)C[C@@H]1O` (stereo partly specified): the results for the Activity in [1], in [3] and in [6] were -5%, -4% and 22%, respectively.
With `CC(=O)N(C)CCCCN(C)C[C@H]1O[C@@H](n2cc(C)c(=O)[nH]c2=O)C[C@@H]1O`, the inhibition in experiment [5] and in experiment [7] was 14% throughout.
For `CCC(=O)NCC(O)[C@H]1O[C@@H](n2cc(C)c(=O)[nH]c2=O)C[C@@H]1O` (single isomer, unassigned; more polar), in experiment [10], the Ki amounted to 6600 µM.
In the case of `CCNc1ccn([C@H]2C[C@H](O)[C@@H](CO)O2)c(=O)n1`, the inhibition in experiment [4] and in experiment [5] was 0% throughout.
As to `Cc1cn([C@H]2C[C@H](N)[C@@H](CO)O2)c(=O)[nH]c1=O` [3-AMINO- 3-DEOXYTHYMIDINE], the IC50 in experiment [8] was 2750 µM.
Same read-out and setting: under `CCS[C@H]1C[C@H](n2cc(C)c(=O)[nH]c2=O)O[C@@H]1CO` stands 320 µM.
For `CCCn1c(=O)ccn([C@H]2C[C@H](O)[C@@H](CO)O2)c1=O`, the inhibition was 18% in [4] and 35% in [7].
As for `CC(=O)NCC(O)[C@H]1O[C@@H](n2cc(C)c(=O)[nH]c2=O)C[C@@H]1O` (stereo in doubt; 4a), the Ki in experiment [10] was found to be 1250 µM.
Same read-out and setting: next, `CCC(=O)NCC(O)[C@H]1O[C@@H](n2cc(C)c(=O)[nH]c2=O)C[C@@H]1O` (single isomer, unassigned; less polar): 850 µM.
Same read-out and setting: next, `Cc1cn([C@H]2C[C@H](O)[C@@H](CN)O2)c(=O)[nH]c1=O`: 320 µM.
